The results in this text go back to ChEMBL document CHEMBL1140566, “Discovery of novel isoxazolines as anti-tuberculosis agents” (Bioorg Med Chem Lett, 2007).

Each structure is given as a SMILES string. Converted amounts (≈) assume the structure as drawn. Bounds are passed on as bounds.

The subject of series [1] is Mycobacterium tuberculosis. The experiment in a line: Antituberculosis activity against Mycobacterium tuberculosis by microbroth dilution method. It counts as functional. The method in brief: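 M. tuberculosis susceptibility was measured by microbroth dilution and reported as MIC90 in μg/mL.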
The test system of series [2] is Mycobacterium tuberculosis. The experiment in a line: Antituberculosis activity in Mycobacterium tuberculosis infected rat assessed as reduction of colony formation. It counts as functional.
Series [3] in a line: Stability in rat liver microsomes after 90 mins. It is filed as ADME, Microsome. The settings on record: read-out: Stability. The method in brief: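 Compounds were incubated with pooled rat liver microsomes and loss of parent was monitored. Intact parent was quantified by LC-MS/MS and reported as % remaining at 90 min.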
Background: Microsomes from liver hold many membrane-bound enzymes, among them those of drug oxidation.

Series [4] in a line: Protein binding in rat. It is filed as ADME, organism-based. The settings on record: plasma, read-out: PB (converted). In outline: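 Plasma protein binding was measured by equilibrium dialysis in RED devices and reported as percent bound.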
Series [5] can be described thus: Solubility at pH 6.0 by shake-flask method. It is filed as physicochemical. The settings on record: buffer. In outline: (§1)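 Aqueous solubility was determined by a miniaturized shake-flask method at pH 6.0 and at pH 7.4, reported in mg/L.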
Series [6] can be described thus: Solubility at pH 7.4 by shake-flask method. It is filed as physicochemical. As to conditions: buffer. In outline:
as §1

A short description of series [7]: Clearance in rat at 100 mg/kg, po. It is filed as ADME, organism-based. More on the design: dose 100 mg/kg, route oral. As to conditions: in vivo. The method in brief: (§2)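 Rats were given single doses at 10 mg/kg intravenously or 100 mg/kg orally. Half-life, AUC to infinity (μg·hr/L), volume of distribution (L/kg) and clearance (L/hr/kg) were derived for each route. Oral bioavailability was calculated relative to the IV dose.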

Series [8] can be described thus: Volume of distribution in rat at 10 mg/kg, iv. It is filed as ADME, organism-based. More on the design: dose 10 mg/kg, route intravenous. As to conditions: in vivo. In outline: as §2
Series [9] in a line: Clearance in rat at 10 mg/kg, iv. It counts as ADME, organism-based. The settings on record: in vivo. Further details: dose 10 mg/kg, route intravenous. The method in brief:
as §2

Series [10] can be described thus: Half life in rat at 10 mg/kg, iv. It is filed as ADME, organism-based. Further details: dose 10 mg/kg, route intravenous. As to conditions: in vivo. In outline: as §2
Series [11] in a line: AUC (0 to infinity) in rat at 10 mg/kg, iv. The settings on record: plasma. It is filed as ADME, organism-based. Further details: time infinity, dose 10 mg/kg, route intravenous. The method in brief: as §2
Series [12] can be described thus: Bioavailability in rat at 100 mg/kg, po. As to conditions: in vivo. It is filed as ADME, organism-based. The method in brief: as §2
Series [13] has as its system Rattus norvegicus. Nature of the series: Volume of distribution in rat at 100 mg/kg, po. As to conditions: in vivo. Further details: dose 100 mg/kg, route oral. It counts as ADME, organism-based. The method in brief: as §2
Series [14] can be described thus: AUC (0 to infinity) in rat at […]. It is filed as ADME, organism-based. More on the design: time infinity. The settings on record: plasma.
Series [15] is described as follows: Half life in rat at 100 mg/kg, po. It is filed as ADME, organism-based. More on the design: dose 100 mg/kg, route oral. The settings on record: in vivo. In outline:
as §2

For `CC(C)(C)OC(=O)N1CCN(c2ccc(C3CC(c4ccc([N+](=O)[O-])o4)=NO3)cc2)CC1` (stereo not given), the MIC90 (in general, the lowest concentration that inhibits either 90% of growth or 90% of the strains tested, depending on the study) in series [1] stood at 0.1 ng/mL (≈ 0.000226 µM).
For the compound `c1ccc(CN2CCN(c3ccc(C4CC(c5ccccn5)=NO4)cc3)CC2)cc1` (stereo not given), the MIC90 in series [1] was over 200000 ng/mL.
Compound `NNC(=O)c1ccncc1` [ISONIAZID] displayed an MIC90 in series [1] of 25 ng/mL (≈ 0.182 µM). Further, the Log10 cfu in series [2] turned out to be 3.98.
Regarding `c1ccc(CN2CCN(c3ccc(C4CC(c5ccncc5)=NO4)cc3)CC2)cc1` (stereo not given), the MIC90 in [1] was determined as 50000 ng/mL (≈ 125 µM).
In [1], `CCCC1=NOC(c2ccc(N3CCN(Cc4ccccc4)CC3)cc2)C1` (stereo not given) yielded an MIC90 of over 200000 ng/mL.
With `CCOC(=O)C1=NOC(c2ccc(N3CCN(Cc4ccccc4)CC3)cc2)C1` (stereo not given), the MIC90 in series [1] was found to be 1560 ng/mL (≈ 3.96 µM).
In the case of `CCOC(=O)N1CCN(c2ccc(C3CC(c4ccc([N+](=O)[O-])o4)=NO3)cc2)CC1` (stereo not given), the remaining at 1.5 h in series [3] amounted to 12%. Moreover, the fraction unbound in series [4] is 0.01. The solubility (thermodynamic) (in general, solubility found after equilibrating the solid with the medium) in [5] was found to be 4 µg/mL (≈ 9.65 µM); in [6] it was 3.6 µg/mL (≈ 8.69 µM). The compound further returned an MIC90 in series [1] of 0.1 ng/mL (≈ 0.000241 µM). Also, in series [2], the Log10 cfu is 0.59.
On to `O=[N+]([O-])c1ccc(C2=NOC(c3ccc(N4CCN(Cc5ccccc5)CC4)cc3)C2)o1` (stereo not given), for which the CL/F (commonly the apparent clearance, not corrected for the fraction that reaches the circulation) in series [7] was 26.3 mL/min/kg. In addition, the remaining at 1.5 h in series [3] came to 31%. In addition, the fraction unbound in series [4] is 0.001. In addition, the Vd in [8] was 2 L/kg; in series [13], 9.3 L/kg. For the same compound, in [9], the clearance (in general, the rate of elimination divided by the concentration) was 8.83 mL/min/kg. For the same compound, the solubility (thermodynamic) in [5] worked out at 3.34 µg/mL (≈ 7.72 µM); in [6], 0.236 µg/mL (≈ 0.546 µM). Besides, the half-life (commonly the time in which the quantity being followed falls by half) is 2.6 h in [10] and 4.2 h in [15]. The figures for the AUC(0-inf) in series [11] and in series [14] were 19100 ng·h/mL and 65900 ng·h/mL, respectively. The MIC90 in series [1] was 0.05 ng/mL (≈ 0.000116 µM). Besides, in series [12], the bioavailability (as a rule, dose-corrected exposure relative to a reference, in per cent) came out at 34.5%. Further, the Log10 cfu in series [2] is given as 0.64.
In the case of `CC(C)NC(=O)N1CCN(c2ccc(C3CC(c4ccc([N+](=O)[O-])o4)=NO3)cc2)CC1` (stereo not given), in [3], the remaining at 1.5 h was found to be 26%. Further, the fraction unbound in series [4] is 0.027. For the same compound, the solubility (thermodynamic) worked out at 27.7 µg/mL (≈ 64.8 µM) in [5] and 20 µg/mL (≈ 46.8 µM) in [6]. Moreover, the MIC90 in series [1] was 0.2 ng/mL (≈ 0.000468 µM). The Log10 cfu in [2] came out at 0.83.
In the case of `O=[N+]([O-])c1ccc(C2=NOC(c3ccc(N4CCCCC4)cc3)C2)o1` (stereo not given), the remaining at 1.5 h in [3] is 6%. Also, the fraction unbound in series [4] is 0.012. In series [5], this compound returned a solubility (thermodynamic) of 0.017 µg/mL (≈ 0.0498 µM). The MIC90 in series [1] came to 1.56 ng/mL (≈ 0.00457 µM). Further, the Solubility (in general, the dissolved amount per volume that the medium holds) in series [6] came to 0.014 µg/mL (≈ 0.041 µM).
In series [1], `O=[N+]([O-])c1ccc(C2=NOC(c3ccc(N4CCN(Cc5ccccc5)CC4)cc3)C2)cc1` (stereo not given) had an MIC90 of over 200000 ng/mL.
